Data published in BindingDB's records for doi:10.1016/j.ejmech.2018.08.004 (The University of Queensland, 2018).

Tests used:
[1] = target: T1, Fe(3+)-Zn(2+) purple acid phosphatase (Phaseolus vulgaris, UniProt P80366); experiment: Competitive inhibition of red kidney bean purple acid phosphatase Fe(3)Fe(2) state assessed as enzyme-inhibitor complex using pNPP as substrate by UV/Vis spectrophotometric method
T1 sequence (P80366 whole entry): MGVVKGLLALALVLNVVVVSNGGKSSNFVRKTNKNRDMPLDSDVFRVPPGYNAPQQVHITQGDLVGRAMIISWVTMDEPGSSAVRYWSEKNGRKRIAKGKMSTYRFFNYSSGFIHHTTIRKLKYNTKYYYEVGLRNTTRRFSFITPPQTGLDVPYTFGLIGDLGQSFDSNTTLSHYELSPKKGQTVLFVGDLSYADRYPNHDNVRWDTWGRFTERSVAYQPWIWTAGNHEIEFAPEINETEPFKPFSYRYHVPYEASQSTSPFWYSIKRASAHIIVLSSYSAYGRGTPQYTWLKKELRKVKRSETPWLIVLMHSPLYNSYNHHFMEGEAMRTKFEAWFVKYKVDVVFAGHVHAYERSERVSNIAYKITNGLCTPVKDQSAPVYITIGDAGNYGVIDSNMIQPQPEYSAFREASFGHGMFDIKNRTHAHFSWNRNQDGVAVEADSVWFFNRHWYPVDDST
In short: (§1)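 Pig PAP was from sow uterine fluid and pre-reduced to Fe(III)Fe(II) with 0.77 mM β-mercaptoethanol (10 min, 37 °C); rkbPAP was purified from red kidney beans. Assays ran at 25 °C, pH 4.9 (0.1 M acetate, 25% DMSO) with 12 nM enzyme, pNPP 1–12.5 mM and inhibitor 50–300 μM. p-Nitrophenol was read at 405 nm. Kic and Kiuc came from non-linear fit to the general inhibition equation.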

[2] = target: T2, Tartrate-resistant acid phosphatase type 5 (Sus scrofa, UniProt P09889); experiment: Competitive inhibition of pig purple acid phosphatase Fe(3)Fe(2) state assessed as enzyme-inhibitor complex using pNPP as substrate by UV/Vis spectrophotometric method; in short: as §1
T2 sequence (P09889 whole entry): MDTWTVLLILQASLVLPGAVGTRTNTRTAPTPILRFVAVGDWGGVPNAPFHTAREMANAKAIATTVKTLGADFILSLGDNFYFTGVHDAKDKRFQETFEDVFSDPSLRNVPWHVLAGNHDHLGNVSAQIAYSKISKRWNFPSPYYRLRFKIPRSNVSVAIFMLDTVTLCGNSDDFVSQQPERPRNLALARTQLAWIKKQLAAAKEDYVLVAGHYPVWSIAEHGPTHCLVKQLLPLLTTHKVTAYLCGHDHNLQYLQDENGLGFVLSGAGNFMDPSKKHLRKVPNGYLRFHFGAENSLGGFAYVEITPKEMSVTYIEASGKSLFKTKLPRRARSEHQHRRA

Structure (SMILES)	Ki [1]	Ki [2]
COc1ccc(-c2nc(C(=O)O)cs2)cc1	400 µM	120 µM
Cc1ccc(-c2nc(C(=O)O)cs2)cc1	340 µM	42 µM
O=C(O)c1csc(-c2cccc3ccccc23)n1	185 µM	33 µM
O=C(O)c1csc(-c2ccccc2Cl)n1	920 µM	630 µM
O=C(O)c1csc(-c2ccc(Cl)cc2)n1	530 µM	49 µM
O=C(O)c1csc(-c2ccccc2)n1	–	190 µM
